Results: ChEMBL document CHEMBL3046445, “Steroid conjugates: Synthesis and preliminary biological testing of pro-juvenoids” (2010)

Tests used:
[1] = tested on: Pyrrhocoris apterus; experiment: Inhibition of metamorphosis in freshly molted Pyrrhocoris apterus (red firebug) fourth-instar nymph assessed as compound dose per individual causing reduction in metamorphosis by oral drinking assay; type: functional
Procedure, shortened: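 Drinking assay: compound in acetone was added to distilled water with Tween-80 at 0.025, 0.25, 2.5 and 25 per microlitre. It was offered in cotton-plugged glass vials at the end of the fourth nymphal instar, with the acetone/water/Tween-80 mixture as reference. Ten insects per concentration, three replicates, 25 ± 0.5 °C, 16L:8D, 50 ± 5% RH. Metamorphosis inhibition was scored morphologically after the last ecdysis.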

[2] = tested on: Pyrrhocoris apterus; experiment: Inhibition of metamorphosis in freshly molted Pyrrhocoris apterus (red firebug) fifth-instar nymph assessed as compound dose per individual causing reduction in metamorphosis by topical screening test; type: functional
Procedure, shortened: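 Topical application with a Burkhard microapplicator; acetone alone served as the reference treatment. Ten insects per dose, three replicates. Insects were held in Petri dishes at 25 ± 0.5 °C, 16L:8D, 50 ± 5% RH, and checked daily. The degree of metamorphosis inhibition was scored morphologically after the next molt. ID-50 per individual was computed from linear regression tested by ANOVA.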

## CCOC(=O)NCCOc1ccc(C[C@@H]2CCCC[C@@H]2OC(=O)CCC(=O)O[C@H]2CC[C@@]3(C)C(=CC[C@H]4[C@@H]5CC[C@H]([C@H](C)/C=C/[C@@H](CC)C(C)C)[C@@]5(C)CC[C@@H]43)C2)cc1
[1]
  ID50: 4.989 µg
[2]
  ID50: 0.0185 µg

## CCOC(=O)NCCOc1ccc(C[C@H]2CCCC[C@@H]2OC(=O)CCC(=O)O[C@H]2CC[C@@]3(C)C(=CC[C@H]4[C@@H]5CC[C@H]([C@H](C)/C=C/[C@@H](CC)C(C)C)[C@@]5(C)CC[C@@H]43)C2)cc1
[1]
  ID50: >25 µg
[2]
  ID50: >5 µg

## CCOC(=O)NCCOc1ccc(C[C@@H]2CCCC[C@@H]2OC(=O)CC[C@@H](C)[C@H]2CC[C@H]3[C@@H]4[C@H](OC=O)C[C@@H]5C[C@H](OC=O)CC[C@]5(C)[C@H]4C[C@H](OC=O)[C@]23C)cc1
[1]
  ID50: 0.051 µg
[2]
  ID50: 0.094 µg

## CCOC(=O)NCCOc1ccc(C[C@H]2CCCC[C@@H]2OC(=O)CC[C@@H](C)[C@H]2CC[C@H]3[C@@H]4[C@H](OC=O)C[C@@H]5C[C@H](OC=O)CC[C@]5(C)[C@H]4C[C@H](OC=O)[C@]23C)cc1
[1]
  ID50: 6.153 µg
[2]
  ID50: 1.775 µg

## CCOC(=O)NCCOc1ccc(C[C@@H]2CCCC[C@@H]2OC(=O)CC[C@@H](C)[C@H]2CC[C@H]3[C@@H]4[C@H](OC=O)C[C@@H]5C[C@H](O)CC[C@]5(C)[C@H]4C[C@H](OC=O)[C@]23C)cc1
[1]
  ID50: 0.423 µg
[2]
  ID50: 0.062 µg

## CCOC(=O)NCCOc1ccc(C[C@H]2CCCC[C@@H]2OC(=O)CC[C@@H](C)[C@H]2CC[C@H]3[C@@H]4[C@H](OC=O)C[C@@H]5C[C@H](O)CC[C@]5(C)[C@H]4C[C@H](OC=O)[C@]23C)cc1
[1]
  ID50: >25 µg
[2]
  ID50: >5 µg

## CCOC(=O)NCCOc1ccc(C[C@H]2CCCC[C@@H]2O)cc1 (relative stereo)
[1]
  ID50: 0.5 µg
[2]
  ID50: 0.71 µg

## CCOC(=O)NCCOc1ccc(C[C@@H]2CCCC[C@@H]2O)cc1 (relative stereo)
[1]
  ID50: 0.0012 µg
[2]
  ID50: 0.001 µg

## COC(C)(C)CCC[C@H](C)C/C=C/C(C)=C/C(=O)OC(C)C [METHOPRENE]
[1]
  ID50: 0.41 µg
[2]
  ID50: 0.01 µg

## CCOC(=O)NCCOc1ccc(Oc2ccccc2)cc1 [PHENOXYCARB]
[1]
  ID50: 0.2 µg
[2]
  ID50: 0.09 µg

## CC(COc1ccc(Oc2ccccc2)cc1)Oc1ccccn1 (configuration not stated) [PYRIPROXYFEN]
[1]
  ID50: 25 µg
[2]
  ID50: 2.3 µg
